These results are taken from ChEMBL document CHEMBL1132167, “Flavonoid-related modulators of multidrug resistance: synthesis, pharmacological activity, and structure-activity relationships” (J Med Chem, 1999).

A value given as a limit tells only on which side of the number the result lay.

One may read the IC50 as the concentration at which inhibition is half-maximal.

Data set [1] addresses T1, ATP-dependent translocase ABCB1 (Homo sapiens, UniProt P08183). Briefly: Pgp transport inhibitory activity at 5 uM was measured by JC-1 accumulation assay method using JC-1 as substrate. In kind it is functional. In short, it runs like this: (§1)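 JC-1 stock (1 mg/mL in DMSO) diluted to 5 μg/mL in PBS with 1 g/L glucose, then filtered to remove aggregates (monomer 0.2 μM final). Washed K562/DOX cells at 5×10^5/mL were incubated with JC-1 and compound concurrently at 37 °C, DMSO ≤0.5%. Fluorescence (485/590 nm) was followed to plateau, about 2 h. Accumulation is expressed as % of the 5 μM S9788 plate control after subtracting JC-1 alone. Mean of ≥2 experiments.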

For data set [2], the target named is T1, ATP-dependent translocase ABCB1. Briefly: Pgp transport inhibitory activity at 1 uM was measured by JC-1 accumulation assay method using JC-1 as substrate. In kind it is functional. An outline of the steps:
as §1

Data set [3] in a line: (§2) modulation factor: IC50 (uM). In kind it is functional.
A further data set deals with K562. Briefly: Ability to potentiate DOX cytotoxicity on K562/DOX MDR cells. Cell survival was assayed by MTT conversion. Conditions: Homo sapiens. It is filed as functional, cell-based. In short, it runs like this: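 K562/DOX human erythroleukemia cells (doxorubicin-selected, Pgp-overexpressing; RPMI-1640 + 10% FCS) exposed 72 h to seven graded doxorubicin concentrations (six wells each) plus tested compound at 1 or 5 μM, DMSO ≤0.1% final. MTT formazan dissolved in DMSO, A570 read. Survival relative to untreated wells; DOX IC50 by linear interpolation; MF = IC50(DOX alone)/IC50(DOX + compound). Mean of ≥2 independent experiments.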

Data set [4] in a line: as §2. In kind it is functional. The source holds these as a separate data set.
In data set [5] the target is T1, ATP-dependent translocase ABCB1. The data set is described as follows: Pgp transport inhibitory activity at 10 uM was measured by JC-1 accumulation assay method using JC-1 as substrate. In kind it is functional. An outline of the steps: as §1

T1 sequence (P08183 whole entry): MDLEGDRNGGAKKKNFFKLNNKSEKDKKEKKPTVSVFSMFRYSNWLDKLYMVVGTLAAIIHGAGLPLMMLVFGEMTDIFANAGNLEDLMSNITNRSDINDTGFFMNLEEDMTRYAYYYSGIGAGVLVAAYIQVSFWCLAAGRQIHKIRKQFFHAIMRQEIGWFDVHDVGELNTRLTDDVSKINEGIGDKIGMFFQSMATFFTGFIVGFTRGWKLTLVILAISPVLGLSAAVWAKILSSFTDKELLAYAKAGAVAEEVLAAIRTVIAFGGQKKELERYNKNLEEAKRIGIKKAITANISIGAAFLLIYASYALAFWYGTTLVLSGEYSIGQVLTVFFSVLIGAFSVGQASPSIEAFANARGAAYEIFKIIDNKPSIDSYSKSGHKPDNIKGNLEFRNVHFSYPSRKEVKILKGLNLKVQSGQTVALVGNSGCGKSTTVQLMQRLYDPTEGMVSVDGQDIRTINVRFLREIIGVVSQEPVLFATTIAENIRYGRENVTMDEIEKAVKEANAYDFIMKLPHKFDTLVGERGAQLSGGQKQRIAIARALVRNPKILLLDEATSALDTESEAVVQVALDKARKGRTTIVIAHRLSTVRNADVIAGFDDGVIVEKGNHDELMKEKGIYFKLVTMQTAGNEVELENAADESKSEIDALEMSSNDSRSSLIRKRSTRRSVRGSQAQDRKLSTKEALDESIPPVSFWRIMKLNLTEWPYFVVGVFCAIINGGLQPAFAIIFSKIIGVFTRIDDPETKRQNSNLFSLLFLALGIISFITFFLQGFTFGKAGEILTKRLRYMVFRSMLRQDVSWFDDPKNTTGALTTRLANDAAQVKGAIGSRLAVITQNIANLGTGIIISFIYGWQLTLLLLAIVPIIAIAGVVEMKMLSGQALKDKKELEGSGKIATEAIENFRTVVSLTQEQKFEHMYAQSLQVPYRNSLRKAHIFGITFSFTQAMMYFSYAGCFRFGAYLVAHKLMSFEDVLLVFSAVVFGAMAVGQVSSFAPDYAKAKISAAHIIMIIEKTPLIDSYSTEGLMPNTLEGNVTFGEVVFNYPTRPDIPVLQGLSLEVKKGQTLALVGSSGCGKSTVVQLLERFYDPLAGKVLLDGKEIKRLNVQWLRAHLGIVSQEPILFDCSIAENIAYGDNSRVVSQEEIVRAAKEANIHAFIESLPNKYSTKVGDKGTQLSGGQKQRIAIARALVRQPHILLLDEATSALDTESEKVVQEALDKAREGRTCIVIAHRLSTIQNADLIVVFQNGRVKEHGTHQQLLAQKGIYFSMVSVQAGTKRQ

As to `COc1ccc(C2CC(=O)c3c(OC(C)=O)cc(OCC(=O)N4CCN(Cc5ccc(OC)c(OC)c5OC)CC4)cc3O2)cc1OC(C)=O` (stereo not given), the “Relative JC-1 accumulation” value is 55 in data set [1], 2 in data set [2] and 75 in data set [5]. The Modulation factor in data set [3] was found to be 31; in data set [4] it was 10. Further, the IC50 with K562 is > 20 µM.

For `COc1ccc(C2CC(=O)c3c(O)cc(OCC(=O)N4CCN(Cc5ccc(OC)c(OC)c5OC)CC4)cc3O2)cc1OC(C)=O` (stereo not given), the “Relative JC-1 accumulation” value came to 82 in data set [1], 33 in data set [2] and 91 in data set [5]. The Modulation factor in data set [3] worked out at 31; in data set [4], 8. For the same compound, in the data set on K562, the IC50 is > 20 µM.

With `COc1ccc(C2CC(=O)c3c(OC(=O)C(C)(C)C)cc(OCC(=O)N4CCN(Cc5ccc(OC)c(OC)c5OC)CC4)cc3O2)cc1OC(=O)C(C)(C)C` (stereo not given), the “Relative JC-1 accumulation” value came out at 82 in data set [1], 72 in data set [2] and 75 in data set [5]. Besides, the figures for the Modulation factor in data set [3] and in data set [4] were 45 and 18, respectively. Moreover, the half-inhibitory concentration (IC50) with K562 was > 20 µM.

Consider `COc1ccc(/C=C/C(=O)c2c(O)cc(OCC(=O)N3CCN(Cc4ccc(OC)c(OC)c4OC)CC3)cc2O)cc1O`, for which the “Relative JC-1 accumulation” value was 17 in data set [1], 3 in data set [2] and 21 in data set [5]. Also, the Modulation factor in data set [3] is 45; in data set [4] it was 9. Besides, the IC50 in the data set on K562 is > 20 µM.

As for `COc1ccc(-c2cc(=O)c3c(OCC(=O)N4CCN(Cc5ccc(OC)c(OC)c5OC)CC4)cc(OCc4ccccc4)cc3o2)cc1OCc1ccccc1`, the results for the “Relative JC-1 accumulation” value in data set [1], in data set [2] and in data set [5] were 50, 28 and 56, respectively. In addition, the Modulation factor is 45 in data set [3] and 14 in data set [4]. The IC50 in the data set on K562 is 8 µM.
